Data taken from ChEMBL document CHEMBL1153830, “Treatment of a clinically relevant plant-pathogenic fungus with an agricultural azole causes cross-resistance to medical azoles and potentiates caspofungin efficacy” (2007).
Values after ≈ are worked out from the molar mass of the structure shown. Active and inactive are the calls of the source. The rule behind the calls is not given here.

How the values were obtained:
[1] = tested on: Colletotrichum graminicola; assay: Fungicidal activity against tebuconazole-adapted wild type Colletotrichum graminicola CgM2 assessed as metabolically inactive hyphae at 0.025 ug/ml after 3 days by FUN1 staining-based fluorescence microscopy; assay type: functional, organism-based
How it was run: (§1)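 Mycelia were grown 3 days in liquid complete medium with drug at 0–5 μg/ml. Staining used 50 μM FUN-1 in 2% glucose and 10 mM HEPES (pH 7.2), 1 h at 27°C. Viability was scored by epifluorescence microscopy with a GFP-LP filter. Negative controls were killed with 70% ethanol for 30 min before staining.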

[2] = tested on: Colletotrichum graminicola; assay: Fungicidal activity against tebuconazole-adapted wild type Colletotrichum graminicola CgM2 assessed as cell wall rigidity deffect-related increase in apical cell diameter at 0.025 ug/ml after 3 days by differential interference contrast microscopy; assay type: functional, organism-based
How it was run: (§2)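 Mycelia were grown 3 days in liquid complete medium with caspofungin at 0–5 μg/ml. Cell wall rigidity and hyphal swelling were judged by Nomarski (DIC) light microscopy.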

[3] = tested on: Colletotrichum graminicola; assay: Fungicidal activity against tebuconazole-adapted wild type Colletotrichum graminicola CgM2 assessed as cell death at 0.25 ug/ml after 3 days by FUN1 staining-based fluorescence microscopy; assay type: functional, organism-based; how it was run: as §1
[4] = tested on: Colletotrichum graminicola; assay: Fungicidal activity against tebuconazole-adapted wild type Colletotrichum graminicola CgM2 assessed as cell wall rigidity deffect-related cell wall swelling at 0.25 ug/ml after 3 days by differential interference contrast microscopy; assay type: functional, organism-based; how it was run: as §2
[5] = tested on: Colletotrichum graminicola; assay: Fungicidal activity against tebuconazole-adapted wild type Colletotrichum graminicola CgM2 assessed as increase in metabolically inactive hyphal count at 2.5 ug/ml after 3 days by FUN1 staining-based fluorescence microscopy; assay type: functional, organism-based; how it was run: as §1
[6] = tested on: Colletotrichum graminicola; assay: Fungicidal activity against tebuconazole-adapted wild type Colletotrichum graminicola CgM2 assessed as deffects in cell wall rigidity at 2.5 ug/ml after 3 days by differential interference contrast microscopy; assay type: functional, organism-based; how it was run: as §2
[7] = tested on: Colletotrichum graminicola; assay: Fungicidal activity against tebuconazole-nonadapted wild type Colletotrichum graminicola CgM2 infected in excised human skin assessed as inhibition of invasive colonized hyphal growth at epidermis at ED50 after 4 days by Uvitex-2B staining-based fluorescence microscopy; assay type: functional, organism-based
How it was run: (§3)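 Excised human skin from reduction mammoplasty, all pieces from one donor, cut to 20 mm discs. Each disc got 15–20 prick wounds and 100 μl of 10^6 conidia/ml. Discs sat in a Franz diffusion cell at 32°C over isotonic NaCl for up to 4 days. Drug was applied at ED50, ED90 or 2× ED90, three pieces per condition. Biopsies were cryosectioned and Uvitex 2B-stained; hyphal area per section was measured by fluorescence.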

[8] = tested on: Colletotrichum graminicola; assay: Fungicidal activity against tebuconazole-nonadapted wild type Colletotrichum graminicola CgM2 infected in excised human skin assessed as inhibition of invasive colonized hyphal growth at epidermis at ED90 after 4 days by Uvitex-2B staining-based fluorescence microscopy; assay type: functional, organism-based; how it was run: as §3
[9] = tested on: Colletotrichum graminicola; assay: Fungicidal activity against tebuconazole-nonadapted wild type Colletotrichum graminicola CgM2 assessed as inhibition of radial growth rate at 23 degC in darkness; assay type: functional
How it was run: (§4)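 Radial growth on solid complete medium, 23°C, darkness. Colony diameters were read at 3 and 6 days after inoculation and compared with drug-free control plates. Azoles and picoxystrobin were dissolved in 12% (wt/vol) Cremophor EL and tested at 0–2.5 μg/ml. Caspofungin, amphotericin B and nystatin were dissolved in water and tested from 0.00025 μg/ml; caspofungin plates used sucrose (10 mg/ml) in place of glucose.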

[10] = tested on: Colletotrichum graminicola; assay: Fungicidal activity against tebuconazole-adapted wild type Colletotrichum graminicola CgM2 assessed as inhibition of radial growth rate at 23 degC in darkness; assay type: functional; how it was run: as §4
[11] = tested on: Colletotrichum graminicola; assay: Fungicidal activity against tebuconazole-nonadapted wild type Colletotrichum graminicola CgM2 assessed as metabolically inactive hyphae at 0.025 ug/ml after 3 days by FUN1 staining-based fluorescence microscopy; assay type: functional, organism-based; how it was run: as §1
[12] = tested on: Colletotrichum graminicola; assay: Fungicidal activity against tebuconazole-nonadapted wild type Colletotrichum graminicola CgM2 assessed as deffects in cell wall rigidity at 0.025 ug/ml after 3 days by differential interference contrast microscopy; assay type: functional, organism-based; how it was run: as §2
[13] = tested on: Colletotrichum graminicola; assay: Fungicidal activity against tebuconazole-nonadapted wild type Colletotrichum graminicola CgM2 assessed as metabolically inactive hyphae at 0.25 ug/ml after 3 days by FUN1 staining-based fluorescence microscopy; assay type: functional, organism-based; how it was run: as §1
[14] = tested on: Colletotrichum graminicola; assay: Fungicidal activity against tebuconazole-nonadapted wild type Colletotrichum graminicola CgM2 assessed as deffects in cell wall rigidity at 0.25 ug/ml after 3 days by differential interference contrast microscopy; assay type: functional, organism-based; how it was run: as §2
[15] = tested on: Colletotrichum graminicola; assay: Fungicidal activity against tebuconazole-nonadapted wild type Colletotrichum graminicola CgM2 assessed as deffects in cell wall rigidity at hyphal apex at 0.25 ug/ml after 3 days by differential interference contrast microscopy; assay type: functional, organism-based; how it was run: as §2
[16] = tested on: Colletotrichum graminicola; assay: Fungicidal activity against tebuconazole-nonadapted wild type Colletotrichum graminicola CgM2 assessed as cell death at 2.5 ug/ml after 3 days by FUN1 staining-based fluorescence microscopy; assay type: functional, organism-based; how it was run: as §1
[17] = tested on: Colletotrichum graminicola; assay: Fungicidal activity against tebuconazole-nonadapted wild type Colletotrichum graminicola CgM2 assessed as deffects in cell wall rigidity at 2.5 ug/ml after 3 days by differential interference contrast microscopy; assay type: functional, organism-based; how it was run: as §2
[18] = tested on: Colletotrichum graminicola; assay: Fungicidal activity against tebuconazole-nonadapted wild type Colletotrichum graminicola CgM2 infected in excised human skin assessed as inhibition of invasive colonized hyphal growth at epidermis at twofold ED90 after 4 days by Uvitex-2B staining-based fluorescence microscopy; assay type: functional, organism-based; how it was run: as §3
[19] = tested on: Colletotrichum graminicola; assay: Fungicidal activity against tebuconazole-nonadapted wild type Colletotrichum graminicola CgM2 infected in excised human skin assessed as inhibition of invasive colonized hyphal growth at dermis at ED50 after 4 days by Uvitex-2B staining-based fluorescence microscopy; assay type: functional, organism-based; how it was run: as §3
[20] = tested on: Colletotrichum graminicola; assay: Fungicidal activity against tebuconazole-nonadapted wild type Colletotrichum graminicola CgM2 infected in excised human skin assessed as inhibition of invasive colonized hyphal growth at dermis at ED90 after 4 days by Uvitex-2B staining-based fluorescence microscopy; assay type: functional, organism-based; how it was run: as §3
[21] = tested on: Colletotrichum graminicola; assay: Fungicidal activity against tebuconazole-adapted wild type Colletotrichum graminicola CgM2 infected in excised human skin assessed as inhibition of invasive colonized hyphal growth at epidermis at ED90 after 4 days by Uvitex-2B staining-based fluorescence microscopy; assay type: functional, organism-based; how it was run: as §3
[22] = tested on: Colletotrichum graminicola; assay: Fungicidal activity against tebuconazole-adapted wild type Colletotrichum graminicola CgM2 infected in excised human skin assessed as inhibition of invasive colonized hyphal growth at dermis at ED90 after 4 days by Uvitex-2B staining-based fluorescence microscopy; assay type: functional, organism-based; how it was run: as §3
[23] = tested on: Colletotrichum graminicola; assay: Fungicidal activity against tebuconazole-adapted wild type Colletotrichum graminicola CgM2 infected in excised human skin assessed as inhibition of invasive colonized hyphal growth at hypodermis at ED90 after 4 days by Uvitex-2B staining-based fluorescence microscopy; assay type: functional, organism-based; how it was run: as §3
[24] = Colletotrichum graminicola, CgM2, read-out: ED50 (the source's name)

CC[C@H](C)C[C@H](C)CCCCCCCCC(=O)N[C@H]1C[C@@H](O)[C@@H](NCCN)NC(=O)[C@@H]2[C@@H](O)CCN2C(=O)[C@H]([C@H](O)CCN)NC(=O)[C@H]([C@H](O)[C@@H](O)c2ccc(O)cc2)NC(=O)[C@@H]2C[C@@H](O)CN2C(=O)[C@H]([C@@H](C)O)NC1=O [CASPOFUNGIN]
Activity [1]: Active | Activity [2]: Active | Activity [3]: Active | Activity [4]: Active | Activity [5]: Active | Activity [6]: inactive | Activity [7]: inactive | Activity [8]: inactive | ED90 [9]: 1.281 µg/mL (≈ 1.17 µM) | EC50 [9, 24]: 0.032 µg/mL (≈ 0.0293 µM) | ED90 [10]: 0.77 µg/mL (≈ 0.704 µM) | EC50 [10, 24]: 0.006 µg/mL (≈ 0.00549 µM) | Activity [11]: inactive | Activity [12]: inactive | Activity [13]: Active | Activity [14]: Active | Activity [15]: Active | Activity [16]: Active | Activity [17]: Active | Activity [18]: inactive | Activity [19]: inactive | Activity [20]: inactive | Activity [21]: Active | Activity [22]: Active | Activity [23]: Active
